An excerpt weighted towards active compounds, which were near 3% of everything screened.
5HT1E antag = 5-HT1E (human) receptor antagonism. inhibition, % at 6 µM. AID 571. CHO 5-HT1E Ga15 NFAT-bla reporter, FRET, antagonist. P28566. 65,000 tested, 0.99% active;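 active means inhibition above a set limit, the mean inhibition across every tested compound plus 3 SD, cut at about 29% in these data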;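 further: signal is the 460 over 535 nm emission ratio of beta-lactamase substrate; 0% = agonist plus DMSO wells and 100% = wells without agonist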
Target sequence (P28566 whole entry, looked up): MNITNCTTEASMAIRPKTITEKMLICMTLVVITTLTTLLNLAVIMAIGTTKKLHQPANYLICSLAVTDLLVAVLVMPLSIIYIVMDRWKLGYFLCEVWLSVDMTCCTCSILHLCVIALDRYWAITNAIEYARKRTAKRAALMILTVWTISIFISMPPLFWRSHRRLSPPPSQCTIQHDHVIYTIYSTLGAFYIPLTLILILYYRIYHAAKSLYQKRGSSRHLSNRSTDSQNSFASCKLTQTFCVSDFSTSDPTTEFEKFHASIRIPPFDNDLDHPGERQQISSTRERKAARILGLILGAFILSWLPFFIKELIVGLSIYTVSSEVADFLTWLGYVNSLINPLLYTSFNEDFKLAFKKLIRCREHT
S1P1 ag-PAM = S1P1 (human) agonism or agonism potentiation; S1P1 CRE-bla cells, forskolin, beta-lactamase FRET, potentiator mode; S1P1 agonist co-added at EC20, 2 nM; 100% = saturating reference agonist, 0% = basal; activation, % at 9.5 µM; 56,000 tested, 0.57% active;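 active means activation above a cutoff set at the mean activation of all tested compounds plus 3 SD, cut at about 54% in these data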;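 further: forskolin at 4 µM as EC80 and the EC20 agonist is SEW2871; 100% = SEW2871 at its EC100 plus forskolin at EC80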
5-HT1A blocker = antagonists of human 5-HT1a serotonin receptor; CHO 5-HT1a Ga15 NFAT-bla reporter, antagonist mode; inhibition, % at 10 µM; 62,000 tested, 0.68% active;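 active means inhibition above the mean of all tested compounds plus 3 SD, cut at about 43% in these data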;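 further: receptor stimulated by 5-CT agonist at 100 nM near EC80; beta-lactamase reporter measured by ratiometric fluorescence of a cleavable substrate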
S1P3 agonist = activates the human S1P3 receptor | AID 373 | 60,000 tested, 0.1% active | Q99500 | activation, % at 4.5 µM | S1P3 NFAT-BLA reporter cells, agonism, FRET ratio; relative to 1 µM S1P, basal subtracted;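 active means activation above the screen-wide mean plus 3 SD, cut at about 4.5% in these data, passing the limit was not always enough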
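Measure – % activation relative to 1 µM S1P (100%), per plate · System – stable CHO line with human S1P3, Gα16, NFAT-BLA reporter · Timing – cells plated overnight, compound 4 h 37 °C, substrate 2 h RT · Technique – fluorescent BLA substrate, ex 405 nm, em 460/535 nm ratio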
HTR1A agonist = 5-HT1a (human) receptor agonism | P08908 | CHO 5-HT1a Ga15 NFAT-bla reporter, FRET ratio; 0% basal, 100% maximal reference agonist | activation, % at 10 µM | 65,000 tested, 0.56% active | AID 567;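 active means activation above the screen-wide mean activation plus 3 SD, cut at about 19% in these data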;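 further: 0% = DMSO wells and 100% = 5-CT at EC100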
HTR1E agonist = activates the human 5-HT1E serotonin receptor. 65,000 tested, 0.69% active. CHO 5-HT1E Ga15 NFAT-bla reporter, FRET; 0% DMSO wells, 100% control agonist wells. activation, % at 6 µM;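 active means activation above a set limit, the screen-wide mean activation plus 3 SD, cut at about 8.5% in these data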;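 further: 100% = positive control agonist at 1 µM giving full maximal response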
* marks the source's active call; other numbers are inactive results; · = no result shown.

SMILES | 5HT1E antag | S1P1 ag-PAM | 5-HT1A blocker | S1P3 agonist | HTR1A agonist | HTR1E agonist
CCN(CC)c1ccc(-c2nn3c(-c4n[nH]c5c4CCC5)nnc3s2)cc1 | 70* | -108 | 56* | -1 | 2 | 2
O=C1NCCN1Cc1cccc(Cl)c1 | -3 | -1 | 5 | 0 | 28* | 0
COC(=O)CC(=O)Cc1nc(N)nc(Nc2ccc(C)c(C)c2)n1 | 4 | 6 | · | -3 | -3 | 52*
O=C(O)CCCC(=O)N1CCN(C(c2ccccc2)c2ccccc2)CC1 | 2 | -1 | · | -3 | 6 | 0
Cc1cccc(NC(=O)Cn2cnc3sc(C)c(S(=O)(=O)N4CCC(C)CC4)c3c2=O)n1 | 13 | · | -5 | · | 2 | 1
Cc1cccc(C)c1OCC(O)Cn1ccnc1C (stereo unspecified) | 5 | 4 | 4 | -2 | 1 | -1
CCc1ccc(S(=O)(=O)NCc2cn3ccsc3n2)s1 | -2 | -30 | 5 | 0 | -2 | 22*
CCOc1cccc(NC(=O)C2CC(=O)N(C)C(=Nc3cccc(F)c3)S2)c1 (stereo unspecified) | 4 | 8 | 3 | -1 | -1 | 1
COc1ccc(C2CC(=O)C(C=NCCN3CCN(C(C)=O)CC3)=C(O)C2)cc1OC (stereo unspecified) | 0 | -8 | -17 | -1 | -2 | 0
CCOC(=O)c1[nH]c(C)c(C(=O)Nc2ccccc2C)c1C | 23 | 28 | 17 | -1 | 1 | 0
N#Cc1cn(-c2ccccc2)nc1-c1ccccc1 | 34* | 10 | 29 | -1 | -3 | -1
CCc1nnc(NC=C2C(=O)OC(C)(C)OC2=O)s1 | 4 | -1 | -10 | 0 | -4 | 0
CCOC(=O)Cc1cn2c(=O)cc(CSCC(=O)Nc3ccc(C)c(C)c3)nc2s1 | 1 | 5 | 2 | 0 | -1 | 5
O=C(CCn1ccc2ccccc21)Nc1ccc(N2CCOCC2)cc1 | 3 | 22 | -11 | 0 | -2 | -1
Clc1ccc(COn2nnc3ccccc32)c(Cl)c1 | 3 | 18 | 8 | 0 | -2 | 0
COC(=O)C1=CN(CCCN2CCCC2=O)C=C(C(=O)OC)C1c1ccccc1C(F)(F)F | -1 | 111 | -21 | 2 | 25* | 6
NC(=O)c1oc2ccc(Cl)cc2c1N | -2 | 10 | 1 | -1 | 2 | -1
CCN(CC(=O)Nc1ccc(OC)c(OC)c1)S(=O)(=O)c1ccc(C)cc1 | -7 | · | -18 | 1 | 22* | 0
Cc1ccc(NC(=O)CC2Nc3ccccc3NC2=O)cc1Cl (stereo unspecified) | 11 | -82 | -15 | 5.9* | 34* | 14*
CCOc1ccc(Nc2cc(C)nc(-n3nc(C)cc3C)n2)cc1 | 80* | -44 | 52* | 0 | -4 | 1
CSC1=C(C#N)C(c2ccc(Cl)cc2)C2=C(CC(C)(C)CC2=O)N1 (stereo unspecified) | -15 | 29 | 7 | -2 | -3 | 1
CCCCS(=O)(=O)NC1=NCN(C2CCN(Cc3ccccc3)CC2)CN1 | -10 | -6 | -6 | 1 | 0 | 1
COc1ccc(-c2cc(C(=O)NC3CCCC3)no2)cc1OC | 3 | 74* | 2 | -2 | -3 | -1
COc1cc(CNc2ccc(N3CCOCC3)c(C(=O)O)c2)ccc1OCC(N)=O | -1 | -6 | -1 | 0 | -2 | 34*
CC(NC(=O)Nc1nnc(C(F)(F)F)s1)N1C(=O)C2C3C=CC(C3)C2C1=O (stereo unspecified) | -2 | -29 | -1 | -1 | -3 | -1
SMILES | 5HT1E antag | S1P1 ag-PAM | 5-HT1A blocker | S1P3 agonist | HTR1A agonist | HTR1E agonist
Cc1cccc2nc(C(F)(F)F)nc(=O)n12 | 14 | -5 | 10 | -1 | -3 | -1
O=C(CCNS(=O)(=O)c1cccs1)N1CCc2ccccc2C1 | -13 | 8 | -7 | 0 | -2 | 0
CN(C)CCNc1oc(COc2ccc(Cl)cc2)nc1C#N | 5 | 7 | 17 | -1 | -1 | -1
O=C1CC(c2ccc(Cl)c(Cl)c2)CC(O)=C1C=NCCN1CCNCC1 (stereo unspecified) | -10 | -8 | 17 | -2 | 2 | 0
O=C(c1ccccc1)N1CCN(c2ccc(NCc3ccc4c(c3)OCO4)cc2)CC1 | 15 | 10 | 6 | 0 | -2 | 0
CCN(CC)CCOC(=O)c1cccc(Br)c1 | 1 | 18 | 14 | -1 | 0 | 11*
CN(c1ccccc1)c1nc(N2CCCC2)nc(-n2ccnc2)n1 | 14 | 0 | 53* | -2 | 1 | 0
COc1nc(OC)nc(N2CCC(C(=O)Nc3cccc4c3CCCC4)CC2)n1 | 1 | -2 | 0 | 0 | 22* | 0
CCCNC(=O)NC(=O)COC(=O)c1ccc(OC)c(S(=O)(=O)N2CCCc3ccccc32)c1 | -10 | 2 | -9 | 1 | -1 | 0
Cc1ccc(-n2nc3c([n+]2[O-])CCc2c-3no[n+]2[O-])cc1 | 74* | 41 | 73* | -2 | -5 | -2
CCOc1ccc(S(=O)(=O)Nc2ccc(Cl)cn2)c(C)c1C | -3 | 43 | 14 | -1 | 0 | -1
c1ccc(N2CCN(c3ncnc4c3oc3ccccc34)CC2)cc1 | 7 | 61* | -9 | -1 | -1 | 1
CC1(C)Cc2c(C#N)c(NCCc3ccccc3)nc(-c3ccco3)c2CO1 | -53 | -21 | · | 12 | 49* | 9.1*
CCc1nc2c(sc3nc(N4CCOCC4)c4c(c32)CC(C)(C)OC4)c(=O)o1 | 3 | -1 | · | -2 | 0 | -1
COc1ccccc1S(=O)(=O)Cc1ccc(C(=O)NC(C)c2ccc3c(c2)OCCO3)o1 (stereo unspecified) | -5 | 3 | -9 | 0 | -1 | 0
CCOC(=O)c1ccc(N=c2sc(C(=O)OC)cc(=O)n2CCCN2CCOCC2)cc1 | 40* | 25 | 32 | -2 | 0 | -2
c1ccc2c(c1)oc1c(NCc3ccc4c(c3)OCO4)ncnc12 | -3 | 90* | 12 | 0 | 0 | 1
O=c1c2cc(N3CCOCC3)ccc2[nH]c(=S)n1CCCN1CCCC1 | -8 | · | 4 | · | -1 | 9.6*
CCOc1ccccc1NC(=O)N1CCCC1C(=O)Nc1ccc(-n2cnnn2)c(C)c1 (stereo unspecified) | 2 | · | 0 | · | -1 | 1
O=C(NCCc1ccccc1)C1CCCN(S(=O)(=O)c2cccc3nsnc23)C1 (stereo unspecified) | -5 | -5 | -1 | 0 | 2 | 1
COc1ccc(-c2cc(-c3cccs3)c(C#N)c(SCC(=O)NCc3ccco3)n2)cc1 | 32* | 14 | 23 | -1 | 3 | -1
COc1cc(C(=O)N2CCN(c3cccc(C)c3C)CC2)cc(OC)c1OC | 50* | 2 | 21 | -2 | -2 | 0
O=C(CSc1n[nH]c(-c2ccco2)n1)N1c2ccccc2Sc2ccccc21 | 37* | 23 | 30 | 0 | -1 | -1
COc1ccccc1C(=O)NCCN1CCN(C(=O)c2ccccc2OC)CC1 | -9 | -15 | 2 | -1 | -2 | 0

Screens as filed in PubChem BioAssay.
